Test results taken from ChEMBL document CHEMBL1125330, “N-substituted pyrazino[2,3-c][1,2,6]thiadiazine 2,2-dioxides. A new class of diuretics” (J Med Chem, 1992).

What was measured:
Conditions in all cases: in vivo
Rattus norvegicus [1] = organism: Rattus norvegicus; test: Mean urinary output in rats (Control/Drug treatment value); value 22.8/35.1; type: ADME, organism-based, Urine
In short: (§1)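 Water-loaded male Sprague-Dawley rats (HC/CFY, 175-200 g), eight per group, deprived of food and water 18 h. Single oral gavage of 20-25 mg/kg (some 10 mg/kg) in 1% CMC/0.1% Tween 80, then distilled water 2.5 mL/100 g bw po. Cumulative urine over 6 h in metabolic cages; mean mL/6 h/kg bw vs vehicle group.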

Rattus norvegicus [2] = organism: Rattus norvegicus; test: Mean sodium excretion in rats (Control/Drug treatment value); value 0.41/2.06; type: ADME, organism-based
Rattus norvegicus [3] = organism: Rattus norvegicus; test: Mean urinary output in rats (Control/Drug treatment value); value 25.4/33.8; type: ADME, organism-based, Urine; in short: as §1
Rattus norvegicus [4] = organism: Rattus norvegicus; test: Mean sodium excretion in rats (Control/Drug treatment value); value 0.48/0.95; type: ADME, organism-based
Rattus norvegicus [5] = organism: Rattus norvegicus; test: Mean urinary output in rats (Control/Drug treatment value); value 27.7/36.4; type: ADME, organism-based, Urine
Rattus norvegicus [6] = organism: Rattus norvegicus; test: Mean sodium excretion in rats (Control/Drug treatment value); value 0.5/1.79; type: ADME, organism-based
Rattus norvegicus [7] = organism: Rattus norvegicus; test: Mean sodium excretion in rats (Control/Drug treatment value); value 0.44/2.68; type: ADME, organism-based
Rattus norvegicus [8] = organism: Rattus norvegicus; test: Mean urinary output in rats (Control/Drug treatment value); value 26.1/45.7; type: ADME, organism-based, Urine; in short: as §1

## CCCN1c2nc(CC)c(C)nc2C(N)=NS1(=O)=O
Rattus norvegicus [1]
  V: 1.5
Rattus norvegicus [2]
  Na: 5

## CCc1nc2c(nc1CC)N(CC)S(=O)(=O)N=C2N
Rattus norvegicus [3]
  V: 1.3
Rattus norvegicus [4]
  Na: 2

## CCN1c2nc(C)c(C)nc2C(N)=NS1(=O)=O
Rattus norvegicus [5]
  V: 1.3
Rattus norvegicus [6]
  Na: 3.6 m equiv 6hr-1 kg-1 (body weight)-1

## CCCN1c2nc(C)c(C)nc2C(N)=NS1(=O)=O
Rattus norvegicus [7]
  Na: 6.1
Rattus norvegicus [8]
  V: 1.8
